Tests used:
UACC-257 = assay: Cytotoxicity against human UACC257 cells assessed as cell growth at 10^-5 M after 48 hrs by SRB assay; type: functional; conditions: UACC-257, 48 h, read-out: Activity
How it was run: (§1)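 NCI-60 one-dose screen across nine tumour subpanels. Each agent added once at 10^-5 M, cultures incubated 48 h. Endpoint is sulforhodamine B protein staining read spectrophotometrically. Output is percent growth of treated cells relative to untreated controls.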

HCC 2998 = assay: Cytotoxicity against human HCC2998 cells assessed as cell growth at 10^-5 M after 48 hrs by SRB assay; type: functional; conditions: HCC 2998, 48 h, read-out: Activity
How it was run: (§2)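 NCI 60-cell-line primary one-dose screen across nine tumour subpanels. Compound added at a single concentration of 10^-5 M and cultures incubated 48 h. Endpoint was sulforhodamine B protein staining read spectrophotometrically, with growth expressed as percent of untreated control cells.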

SF-295 = assay: Cytotoxicity against human SF295 cells assessed as cell growth at 10^-5 M after 48 hrs by SRB assay; type: functional; conditions: SF-295, 48 h, read-out: Activity; how it was run: as §2
SNB-75 = assay: Cytotoxicity against human SNB75 cells assessed as cell growth at 10^-5 M after 48 hrs by SRB assay; type: functional; conditions: SNB-75, 48 h, read-out: Activity; how it was run: as §1
COLO 205 = assay: Cytotoxicity against human COLO205 cells assessed as cell growth at 10^-5 M after 48 hrs by SRB assay; type: functional; conditions: COLO 205, 48 h, read-out: Activity; how it was run: as §2
SF-268 = assay: Cytotoxicity against human SF268 cells assessed as cell growth at 10^-5 M after 48 hrs by SRB assay; type: functional; conditions: SF-268, 48 h, read-out: Activity; how it was run: as §2
Hs-578T = assay: Cytotoxicity against human Hs578T cells assessed as cell growth at 10^-5 M after 48 hrs by SRB assay; type: functional; conditions: read-out: Activity; how it was run: as §2
[1] = Induction of nitric oxide release in phosphate buffer at pH 7.4 at 0.1 mM after 4 hrs by Griess method in presence of 0.5 mM of N-acetylcysteine; type: physicochemical; conditions: pH 7.4, 4 h, 100 µM
How it was run: (§3)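 Compound in DMF diluted to final 10^-4 M in 1:1 50 mM phosphate buffer pH 7.4/MeOH with 5×10^-4 M N-acetylcysteine, 37 °C. Aliquot mixed with Griess reagent, 10 min at room temperature, A546 read. Nitrite quantified against sodium nitrite standards (10–80 nmol/mL); NO expressed as mol/mol. n = 4 reaction mixtures per compound.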

LOX IMVI = assay: Cytotoxicity against human LOXIMVI cells assessed as cell growth at 10^-5 M after 48 hrs by SRB assay; type: functional; conditions: read-out: Activity; how it was run: as §2
RXF 393 = assay: Cytotoxicity against human RXF393 cells assessed as cell growth at 10^-5 M after 48 hrs by SRB assay; type: functional; conditions: RXF 393, 48 h, read-out: Activity; how it was run: as §2
Malme-3M = assay: Cytotoxicity against human MALME-3M cells assessed as cell growth at 10^-5 M after 48 hrs by SRB assay; type: functional; conditions: read-out: Activity; how it was run: as §2
A498 = assay: Cytotoxicity against human A498 cells assessed as cell growth at 10^-5 M after 48 hrs by SRB assay; type: functional; conditions: A498, 48 h, read-out: Activity; how it was run: as §2
SK-MEL-5 = assay: Cytotoxicity against human SK-MEL-5 cells assessed as cell growth at 10^-5 M after 48 hrs by SRB assay; type: functional; conditions: SK-MEL-5, 48 h, read-out: Activity; how it was run: as §1
HT-29 = assay: Cytotoxicity against human HT-29 cells assessed as cell growth at 10^-5 M after 48 hrs by SRB assay; type: functional; conditions: HT-29, 48 h, read-out: Activity; how it was run: as §2
A549 = assay: Cytotoxicity against human A549 cells assessed as cell growth at 10^-5 M after 48 hrs by SRB assay; type: functional; conditions: A549, 48 h, read-out: Activity; how it was run: as §2
Rattus norvegicus [2] = assay: Antiinflammatory activity in albino rat assessed as inhibition of carrageenan-induced paw edema at 0.28 mmol/kg, po after 5 hrs relative to control; type: functional
How it was run: (§4)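 Adult male albino rats (120–140 g), four per group, fasted 24 h with water allowed. Test agent suspended in 0.5% w/v aqueous CMC and given orally at 0.28 mmol/kg; controls received CMC alone. After 30 min, 0.1 mL fresh 1% carrageenan in saline was injected subplantar into the right hind paw and saline into the left. Paw thickness was measured by Vernier caliper; % inhibition = [(VR−VL)control − (VR−VL)treated]/(VR−VL)control ×100. Mean ± SEM, one-way ANOVA.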

SN12C = assay: Cytotoxicity against human SN12C cells assessed as cell growth at 10^-5 M after 48 hrs by SRB assay; type: functional; conditions: read-out: Activity; how it was run: as §1
MDA-MB-435 = assay: Cytotoxicity against human MDA-MB-435 cells assessed as cell growth at 10^-5 M after 48 hrs by SRB assay; type: functional; conditions: MDA-MB-435, 48 h, read-out: Activity; how it was run: as §2
IGROV-1 = assay: Cytotoxicity against human IGROV1 cells assessed as cell growth at 10^-5 M after 48 hrs by SRB assay; type: functional; conditions: IGROV-1, 48 h, read-out: Activity; how it was run: as §2
M14 = assay: Cytotoxicity against human M14 cells assessed as cell growth at 10^-5 M after 48 hrs by SRB assay; type: functional; conditions: M14, 48 h, read-out: Activity; how it was run: as §2
CAKI-1 = assay: Cytotoxicity against human CAKI-1 cells assessed as cell growth at 10^-5 M after 48 hrs by SRB assay; type: functional; conditions: CAKI-1, 48 h, read-out: Activity; how it was run: as §2
MCF7 = assay: Cytotoxicity against human MCF7 cells assessed as cell growth at 10^-5 M after 48 hrs by SRB assay; type: functional; conditions: MCF7, 48 h, read-out: Activity; how it was run: as §2
[3] = Induction of nitric oxide release in phosphate buffer at pH 7.4 at 0.1 mM after 2 hrs by Griess method in presence of 0.5 mM of N-acetylcysteine; type: physicochemical; conditions: pH 7.4, 2 h, 100 µM; how it was run: as §3
OVCAR-3 = assay: Cytotoxicity against human OVCAR3 cells assessed as cell growth at 10^-5 M after 48 hrs by SRB assay; type: functional; conditions: OVCAR-3, 48 h, read-out: Activity; how it was run: as §2
SF-539 = assay: Cytotoxicity against human SF539 cells assessed as cell growth at 10^-5 M after 48 hrs by SRB assay; type: functional; conditions: SF-539, 48 h, read-out: Activity; how it was run: as §2
OVCAR-4 = assay: Cytotoxicity against human OVCAR4 cells assessed as cell growth at 10^-5 M after 48 hrs by SRB assay; type: functional; conditions: OVCAR-4, 48 h, read-out: Activity; how it was run: as §2
[4] = Induction of nitric oxide release in phosphate buffer at pH 7.4 at 0.1 mM after 6 hrs by Griess method in presence of 0.5 mM of N-acetylcysteine; type: physicochemical; conditions: pH 7.4, 6 h, 100 µM; how it was run: as §3
MDA-MB-468 = assay: Cytotoxicity against human MDA-MB-468 cells assessed as cell growth at 10^-5 M after 48 hrs by SRB assay; type: functional; conditions: MDA-MB-468, 48 h, read-out: Activity; how it was run: as §2
MDA-MB-231 = assay: Cytotoxicity against human MDA-MB-231 cells assessed as cell growth at 10^-5 M after 48 hrs by SRB assay; type: functional; conditions: MDA-MB-231, 48 h, read-out: Activity; how it was run: as §2
Rattus norvegicus [5] = assay: Antiinflammatory activity in albino rat assessed as inhibition of carrageenan-induced paw edema at 0.28 mmol/kg, po after 3 hrs relative to control; type: functional; how it was run: as §4

Compound | growth at 10 µM (UACC-257) | growth at 10 µM (HCC 2998) | growth at 10 µM (SF-295) | growth at 10 µM (SNB-75) | growth at 10 µM (COLO 205) | growth at 10 µM (SF-268) | growth at 10 µM (Hs-578T) | Activity [1] | growth at 10 µM (LOX IMVI) | growth at 10 µM (RXF 393) | growth at 10 µM (Malme-3M) | growth at 10 µM (A498) | growth at 10 µM (SK-MEL-5) | growth at 10 µM (HT-29) | growth at 10 µM (A549) | inhibition in vivo at 280 µmol/kg (Rattus norvegicus [2]) | growth at 10 µM (SN12C) | growth at 10 µM (MDA-MB-435) | growth at 10 µM (IGROV-1) | growth at 10 µM (M14) | also measured
COc1ccc(-c2nnc(SC/C(=N/O)c3ccccc3)n2-c2ccccc2)cc1 | 98% | 112% | 89.5% | 103% | 116% | 117% | 107% | 0.15 mol/mol | 101% | 108% | 96.5% | 73.8% | 93.9% | 95.1% | 85% | 73% | 97.9% | 102% | 101% | 106% | growth at 10 µM (CAKI-1): 96.5%; growth at 10 µM (MCF7): 104%; Activity [3]: 0.08 mol/mol; growth at 10 µM (OVCAR-3): 111%; growth at 10 µM (SF-539): 107%; growth at 10 µM (OVCAR-4): 86.4%; Activity [4]: 0.12 mol/mol; growth at 10 µM (MDA-MB-468): 96.5%; growth at 10 µM (MDA-MB-231): 117%; inhibition in vivo at 280 µmol/kg (Rattus norvegicus [5]): 63%
CCn1c(SC/C(=N/O)c2ccccc2)nnc1-c1ccc(OC)c(OC)c1 | 104% | 104% | 146% | 90.3% | 93.5% | 101% | 92.6% | 0.24 mol/mol | 93% | 114% | 94.8% | 92.3% | 96.3% | 100% | 95.7% | 71% | 99.5% | 116% | 106% | 126% | growth at 10 µM (CAKI-1): 102%; growth at 10 µM (MCF7): 118%; Activity [3]: 0.13 mol/mol; growth at 10 µM (OVCAR-3): 106%; growth at 10 µM (SF-539): 100%; growth at 10 µM (OVCAR-4): 97.5%; Activity [4]: 0.2 mol/mol; growth at 10 µM (MDA-MB-468): 111%; growth at 10 µM (MDA-MB-231): 104%; inhibition in vivo at 280 µmol/kg (Rattus norvegicus [5]): 71%

From ChEMBL document CHEMBL2390929, “New nitric oxide donating 1,2,4-triazole/oxime hybrids: synthesis, investigation of anti-inflammatory, ulceroginic liability and antiproliferative activities” (Bioorg Med Chem, 2013)
